# Most compounds without a hit are left out; they make up all but 1.9% or so of the library.
# b-catenin transl: modulators of beta-catenin nuclear translocation, primary screen, imaging, HeLa cells, immunofluorescence, high-content | AID 1665, 2009 | actives 0.3% (n = 190,000) | nuclear translocation activity, % at 5 µM;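 active = nuclear translocation activity above 50% at 5 µM, with a well cell count of 50 or more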;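 also: per-cell ratio of nuclear to cytoplasmic median beta-catenin stain intensity; plate controls were DMSO negative control for no effect and GSK-3 inhibitor IX positive control for full effect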
#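 System: Human HeLa cells, endogenous beta-catenin | Compound dosing: 5 µM primary, 0.02–20 µM confirmation | Timing: 24 h compound exposure at 37°C, 5% CO2 | Measured by: Fluorescence imaging of beta-catenin antibody stain plus DAPI | Read-out basis: % activation of per-cell nuclear versus cytoplasmic median beta-catenin signal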
# MT stabilize HCS: microtubule stabilizers in HeLa cells, primary screen, imaging, high-content imaging; HeLa tubulin immunostaining HCS, 24 h; share of cells brighter than vehicle mean+2SD; % tubulin-high responders, % at 10 µM; actives 0.83% (n = 200,000);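 active = plate Z-score above 3 for both tubulin-high and condensed-nucleus cell shares, with cell loss under 80%, at 10 µM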;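 also: anti alpha tubulin signal scored within the nucleus-defined area of each cell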
# ROMK primary: ROMK potassium channel modulators, primary screen, cell-based, thallium flux, MLSMR library. ATP-sensitive inward rectifier potassium channel 1 (Homo sapiens), P48048. Tet-inducible ROMK, thallium flux fluorescence; actives lie on both sides. B-score at 10 µM. actives 2% (n = 130,000). AID 1918, 2009;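 active = signal ratio slope over the read window, or its plate-corrected B-score, at least 3 SD from the plate mean, either direction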;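 also: B-score of the F/F0 ratio slope over 7 to 12 s after thallium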
# Target sequence (P48048 whole entry, looked up): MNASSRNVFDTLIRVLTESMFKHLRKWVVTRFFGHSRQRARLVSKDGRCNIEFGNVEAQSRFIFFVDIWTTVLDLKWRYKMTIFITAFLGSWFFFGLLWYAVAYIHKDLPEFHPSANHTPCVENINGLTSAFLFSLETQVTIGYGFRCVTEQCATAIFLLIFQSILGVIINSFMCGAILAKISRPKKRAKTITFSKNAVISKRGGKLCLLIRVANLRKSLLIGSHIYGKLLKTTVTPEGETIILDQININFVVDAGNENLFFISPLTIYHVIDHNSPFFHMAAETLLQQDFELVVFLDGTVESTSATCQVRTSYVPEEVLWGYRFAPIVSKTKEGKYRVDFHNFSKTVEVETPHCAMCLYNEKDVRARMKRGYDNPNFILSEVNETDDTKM
# * marks the source's active call; other numbers are inactive results; · = no result given.
SMILES,b-catenin transl,MT stabilize HCS,ROMK primary
Cc1cc(C)c(OCC(=O)N/N=C/c2ccc3c(c2)OCO3)c(C)c1,25.7,26.0*,·
CC(C)S(=O)(=O)c1csc(NC(=O)Nc2cccc([N+](=O)[O-])c2)c1Cl,-0.4,·,·
N#CC(c1nc2ccccc2nc1N1CCCC1)S(=O)(=O)c1ccccc1 (centres undefined),0.0,4.0,-1.36
COc1ccc(C2=Nn3c(nnc3-c3ccccn3)SC2)cc1,-0.7,51.5*,1.78
COc1ccc(S(=O)(=O)Nc2cc(Sc3ncn[nH]3)c(O)c3ccccc23)cc1,·,1.8,-6.27*
CN(C)CCCN(C(=O)/C=C/c1cccs1)c1nc2ccc(F)cc2s1,4.2,2.4,-0.276
Cc1ccc(C(=O)c2cc([N+](=O)[O-])ccc2N2CCCCC2)cc1C,77.9*,4.2,0.872
Cc1ccc(S(=O)(=O)O/N=C2\CCCc3ccccc32)cc1,-9.5,1.1,0.687
CCOC(=O)c1c(C)n(-c2ccc(C)cc2)c2ccc(OCC(O)CNCC3CCCO3)cc12 (centres undefined),·,3.0,0.188
C(=N\NCc1ccccc1)/c1ccc2nccnc2c1,1.6,·,·
Cc1[nH]n(-c2ccccc2)c(=O)c1N=Nc1nccs1,-5.7,1.6,12.7*
COc1cccc(-c2cc(=O)c3cc(NC(=O)c4ccc(N(C)C)cc4)ccc3[nH]2)c1,87.8*,4.3,3.03
COCCCNc1nc2ccccc2nc1NS(=O)(=O)c1ccc(C)cc1C,1.3,·,·
COCCOC(=O)c1c(C)oc2ccc(NS(=O)(=O)c3ccccc3)cc12,3.3,3.6,·
Cc1nnc2c3ccccc3c(-c3cccc4ccccc34)nn12,-0.7,3.6,-0.42
CC(=O)N1CCc2c(sc(NC(=O)c3ccc4c(c3)OCCO4)c2C#N)C1,56.6*,33.7*,·
Cc1ccc2nc(C)c(C(=O)N/N=C/c3cccc([N+](=O)[O-])c3)cc2c1,·,2.5,0.257
COc1ccccc1C1CC(=O)NC(C)=C1C(=O)OC(C)C (centres undefined),1.4,1.3,0.431
O=C(CSCc1ccccc1)N1CCN(Cc2ccc3c(c2)OCO3)CC1,-1.4,3.4,-2.9*
Cc1cc(/C=C2\SC(=S)NC2=O)c(C)n1-c1ccc(O)cc1,0.1,·,-4.4*
COC(=O)c1[nH]c2c(c1C)C(=O)CC(c1cccs1)C2 (centres undefined),39.2,15.7*,·
NC(=O)c1cccc(N=Cc2cc(Cl)cc(Cl)c2O)c1,0.5,2.2,1.3
Cc1cccc(NC(=S)N(CCN(C)C)Cc2cc3cccc(C)c3[nH]c2=O)c1,2.2,1.5,-2.6
CCc1n[n+](CC(=O)c2ccccc2)c(N)s1,2.8,5.8,-0.12
O=C(CCSc1nnc(-c2ccco2)o1)N1CCOCC1,-1.9,1.8,0.985
SMILES,b-catenin transl,MT stabilize HCS,ROMK primary
CCC(=O)N1CC(C)C(=O)Nc2ccccc21 (centres undefined),-6.2,5.0,0.999
C=CCOc1c(Cl)cc(C2NC(=O)NC(C)=C2C(=O)OC)cc1Cl (centres undefined),-0.1,22.9*,·
COc1ccc(-c2[nH]ncc2N=Nc2ccccc2)cc1,89.4*,18.9*,1.35
Cn1c(-c2ccccc2)c(C=O)c2ccccc21,1.7,3.1,-0.219
CC(NC(=O)c1cccc(Cn2cc([N+](=O)[O-])cn2)c1)c1ccc(C(C)(C)C)cc1 (centres undefined),·,46.4*,-0.0443
COc1ccc2cc(CN(CC3CCCO3)C(=O)Nc3ccccc3OC)c(=O)[nH]c2c1 (centres undefined),-0.6,23.2*,-0.034
COc1ccc(C(=O)N/C=C/n2cnc3cc(C(F)(F)F)ccc32)cc1,-2.1,·,·
CCCCNc1ncnc2c1cnn2-c1ccccc1,77.1*,31.9*,1.82
Cc1ccc(NC(=O)/C=C/c2ccc(Cl)cc2)nc1,7.3,20.6*,1.08
Cc1ccc(C)n1N1C(=O)/C(=C\c2ccc(Cl)cc2)SC1=S,-1.0,2.8,·
CCOc1ccccc1NC(=O)CN(c1ccc(OC)cc1)S(=O)(=O)c1c(C)noc1C,1.9,17.5*,·
CCNc1nc(=S)nc(NCc2ccccc2)[nH]1,-2.5,3.1,-0.283
CC(=O)N1CC=C2C(C#N)=C(N)C(C#N)(C#N)[C@H](c3ccoc3)[C@H]2C1,2.5,2.2,-0.745
Cc1cccc(C(=O)NC(=S)NNC(=O)c2cccs2)c1,0.9,5.2,·
CCCOc1c(OC)cccc1C1CC(=O)Nc2cc3c(cc21)OCO3 (centres undefined),-0.7,37.0*,·
c1ccc(-n2ncc3c(NCCCN4CCOCC4)ncnc32)cc1,1.0,2.1,0.0372
O=C(NCC1(N2CCOCC2)CCCCC1)c1cccc(S(=O)(=O)N2CCc3ccccc3C2)c1,-0.1,5.8,-0.252
O=C(O)/C(=C\c1ccc(Cl)cc1)c1ccc(F)cc1,-0.7,3.6,0.519
CCN1C(=O)c2cccc3c(S(=O)(=O)Nc4ccccc4)ccc1c23,3.1,4.0,·
CCn1c(-c2csc3c2CCC(C)C3)n[nH]c1=S (centres undefined),0.6,5.2,·
OC(c1ccccc1)(c1ccc(F)cc1)C(c1ccccc1)N1CCOCC1 (centres undefined),0.2,2.4,·
CC(C)CNC(=O)c1ccccc1NC(=O)c1ccccc1N(C)S(=O)(=O)c1ccccc1,-0.4,2.7,·
COC(=O)c1[nH]c2c(c1C)C(=O)CCC2,·,5.3,0.186
Cc1ccc(C2C3CN(C(C)C)CC=C3C(C#N)=C(N)C2(C#N)C#N)cc1 (centres undefined),·,·,-4.26*
COc1ccc(-c2coc3cc4oc(=O)c5ccccc5c4cc23)cc1F,141.4*,11.7,·
SMILES,b-catenin transl,MT stabilize HCS,ROMK primary
COc1ccccc1S(=O)(=O)Cc1ccc(C(=O)N2CCN(c3ccccc3)CC2)o1,-3.9,1.7,·
CCSc1nnc(N(CCC#N)CCC#N)s1,2.5,2.9,-4.97*
Cc1ccc(C2C(/C=C3/SC(=S)NC3=O)=C(c3cccs3)Oc3ccccc32)cc1 (centres undefined),·,0.9,0.479
O=C(CS(=O)c1ccc(C(F)(F)F)cc1[N+](=O)[O-])Oc1ccccc1 (centres undefined),·,3.1,·
COc1ccc(C(=O)N2c3ccccc3C=CC2C#N)cc1 (centres undefined),-1.2,4.7,·
NCCCNC(=O)c1ccc(/C=N/O)nc1,0.2,2.0,·
N#CC1=C(N)Oc2c(ccc3ccccc23)C1c1cccs1 (centres undefined),130.8*,20.0*,0.51
Nc1nc(Nc2cccc(F)c2)nc(NCc2ccco2)c1[N+](=O)[O-],2.8,·,0.359
CCOc1ccc(OCC)c(NC(=O)CN2CCN(c3cccc(C)c3)C(C)C2)c1 (centres undefined),0.5,43.4*,1.27
O=C1CCCCC1Sc1nnc(-c2ccc3c(c2)OCO3)o1 (centres undefined),-0.1,3.9,-0.0764
Cc1c(C(=O)C(=O)N2c3ccccc3CC2C)c2ccccc2n1C (centres undefined),5.9,16.8*,-0.0773
